Calls of active or inactive are those of the source. The calls are words filed in the database; no cut-off is given here.
Experiments:
[1] = Cytotoxicity against IM resistant human LAMA84-r cells assessed as reduction in cell viability incubated for 48 hrs by MTT assay; type: functional, cell-based
SW480 = assay: Cytotoxicity against human SW480 cells assessed as reduction in cell viability incubated for 48 hrs by MTT assay; type: functional, cell-based
Homo sapiens [2] = assay: Antitumor activity against human ES2 cells xenografted in BALB/c nu/nu mouse assessed as reduction in Ki67 expression in tumor tissue at 20 mg/kg, ip administered every 2 days for 40 days and measured on day 40 by immunofluorescence analysis; type: functional, organism-based
Outline: (§1)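 Nude mice bearing back tumors from injected T24 or ES-2 cells, treated versus saline controls. Tumors collected on Day 40 and marker expression in tumor tissue assessed by immunofluorescence staining.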

T-24 [3] = assay: Antitumor activity against human T24 cells xenografted in BALB/c nu/nu mouse assessed as increase in caspase 9 expression in tumor tissue at 20 mg/kg, ip administered every 2 days for 40 days and measured on day 40 by immunofluorescence analysis; type: functional, organism-based; outline: as §1
T-24 [4] = assay: Antitumor activity against human T24 cells xenografted in BALB/c nu/nu mouse assessed as reduction in tumor volume at 20 mg/kg, ip administered every 2 days for 40 days and measured on day 40; type: functional, organism-based
Outline: (§2)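 T24 or ES-2 cells injected on the backs of nude mice; saline-treated control group. Mice euthanized on Day 40, tumors excised, and tumor volume and weight measured.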

Homo sapiens [5] = assay: Antitumor activity against human ES2 cells xenografted in BALB/c nu/nu mouse assessed as reduction in Bcl2 expression in tumor tissue at 20 mg/kg, ip administered every 2 days for 40 days and measured on day 40 by immunofluorescence analysis; type: functional, organism-based; outline: as §1
T-24 [6] = assay: Antitumor activity against human T24 cells xenografted in BALB/c nu/nu mouse assessed as reduction in CD31 expression in tumor tissue at 20 mg/kg, ip administered every 2 days for 40 days and measured on day 40 by immunofluorescence analysis; type: functional, organism-based; outline: as §1
KBM5 [7] = assay: Cytotoxicity against human KBM5 cells expressing IM-resistant Bcr/Abl T315I mutant assessed as reduction in cell viability incubated for 48 hrs by MTT assay; type: functional, cell-based; details: KBM5, 48 h
Homo sapiens [8] = assay: Antitumor activity against human ES2 cells xenografted in BALB/c nu/nu mouse assessed as increase in caspase 3 expression in tumor tissue at 20 mg/kg, ip administered every 2 days for 40 days and measured on day 40 by immunofluorescence analysis; type: functional, organism-based; outline: as §1
MCF7 = assay: Cytotoxicity against human MCF7 cells assessed as reduction in cell growth incubated for 96 hrs by MTT assay; type: functional, cell-based; details: MCF7, 96 h
Outline: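 Growth inhibition of human breast carcinoma cells, reported as IC50; run in duplicate or triplicate.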

U-87 MG = assay: Cytotoxicity against human U87MG cells assessed as reduction in cell viability incubated for 48 hrs by MTS assay; type: functional, cell-based, U-87MG ATCC
Outline: (§3)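 Increasing concentrations applied to glioblastoma and neuroblastoma lines to give dose-response viability curves; cytotoxic IC50 from triplicate experiments. Incubation 48 h, except U343MG at 72 h.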

Homo sapiens [9] = assay: Antitumor activity against human ES2 cells xenografted in BALB/c nu/nu mouse assessed as reduction in CD31 expression in tumor tissue at 20 mg/kg, ip administered every 2 days for 40 days and measured on day 40 by immunofluorescence analysis; type: functional, organism-based; outline: as §1
KU812 cell line = assay: Cytotoxicity against human KU812 cells expressing IM- sensitive wild type Bcr/Abl assessed as reduction in cell viability incubated for 48 hrs by MTT assay; type: functional, cell-based; details: KU812, 48 h
PBMC = assay: Cytotoxicity against human PBMC assessed as cell viability by MTT assay; type: cell-based
Homo sapiens [10] = assay: Antitumor activity against human ES2 cells xenografted in BALB/c nu/nu mouse assessed as reduction in tumor weight at 20 mg/kg, ip administered every 2 days for 40 days and measured on day 40; type: functional, organism-based; outline: as §2
T-24 [11] = assay: Antitumor activity against human T24 cells xenografted in BALB/c nu/numouse assessed as increase in Bax expression in tumor tissue at 20 mg/kg, ip administered every 2 days for 40 days and measured on day 40 by immunofluorescence analysis; type: functional, organism-based; outline: as §1
[12] = Cytotoxicity against human SK-N-BE cells assessed as reduction in cell viability incubated for 48 hrs by MTT assay; type: functional, cell-based; outline: as §3
[13] = (§4) Cytotoxicity against human U343MG cells assessed as reduction in cell viability incubated for 72 hrs by MTS assay; type: functional, cell-based; details: U-343MG; outline: as §3
Homo sapiens [14] = species on record: Homo sapiens; assay: as §4; type: functional, cell-based; outline: as §3
SW-620 = assay: Cytotoxicity against human SW620 cells assessed as reduction in cell viability incubated for 48 hrs by MTT assay; type: functional, cell-based
T-24 [15] = assay: Antitumor activity against human T24 cells xenografted in BALB/c nu/nu mouse assessed as reduction in Ki67 expression in tumor tissue at 20 mg/kg, […] days for 40 days and measured on day 40 by immunofluorescence analysis; type: functional, organism-based; outline: as §1
T-24 [16] = assay: Antitumor activity against human T24 cells xenografted in BALB/c nu/nu mouse assessed as reduction in Bcl2 expression in tumor tissue at 20 mg/kg, ip administered every 2 days for 40 days and measured on day 40 by immunofluorescence analysis; type: functional, organism-based; outline: as §1
Homo sapiens [17] = assay: Antitumor activity against human ES2 cells xenografted in BALB/c nu/nu mouse assessed as increase in caspase 9 expression in tumor tissue at 20 mg/kg, ip administered every 2 days for 40 days and measured on day 40 by immunofluorescence analysis; type: functional, organism-based; outline: as §1
Homo sapiens [18] = assay: Antitumor activity against human ES2 cells xenografted in BALB/c nu/nu mouse assessed as reduction in tumor volume at 20 mg/kg, ip administered every 2 days for 40 days and measured on day 40; type: functional, organism-based; outline: as §2
HT-29 = assay: Cytotoxicity against human HT-29 cells assessed as reduction in cell viability incubated for 48 hrs by MTT assay; type: functional, cell-based
T-24 [19] = assay: Antitumor activity against human T24 cells xenografted in BALB/c nu/nu mouse assessed as increase in caspase 3 expression in tumor tissue at 20 mg/kg, ip administered every 2 days for 40 days and measured on day 40 by immunofluorescence analysis; type: functional, organism-based; outline: as §1
T-24 [20] = assay: Antitumor activity against human T24 cells xenografted in BALB/c nu/nu mouse assessed as reduction in tumor weight at 20 mg/kg, ip administered every 2 days for 40 days and measured on day 40; type: functional, organism-based; outline: as §2
[21] = Cytotoxicity against human SK-N-BE(2)C cells assessed as reduction in cell viability incubated for 48 hrs by MTT assay; type: functional, cell-based; outline: as §3
Tubulin = assay: Inhibition of tubulin polymerization (unknown origin) incubated for 15 mins followed by GTP addition and measured for 20 mins by spectrophotometry; type: protein-complex assay, Homo sapiens
Outline: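 Tubulin assembly assay with tubulin at 10 µM. IC50 for inhibition of polymerization; run in duplicate or triplicate.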

T98G = assay: Cytotoxicity against human T98G cells assessed as reduction in cell viability incubated for 48 hrs by MTS assay; type: functional, cell-based; outline: as §3
Homo sapiens [22] = assay: Antitumor activity against human ES2 cells xenografted in BALB/c nu/nu mouse assessed as increase in Bax expression in tumor tissue at 20 mg/kg, ip administered every 2 days for 40 days and measured on day 40 by immunofluorescence analysis; type: functional, organism-based; outline: as §1
[23] = Cytotoxicity against human LAMA84-s cells expressing IM-sensitive wild type Bcr/Abl assessed as reduction in cell viability incubated for 48 hrs by MTT assay; type: functional, cell-based
T-24 [24] = assay: Cytotoxicity against human T24 cells assessed as reduction in cell viability incubated for 48 hrs by MTT assay; type: functional, cell-based; details: T-24, 48 h
KBM5 [25] = assay: Cytotoxicity against human KBM5 cells expressing IM- sensitive wild type Bcr/Abl assessed as reduction in cell viability incubated for 48 hrs by MTT assay; type: functional, cell-based; details: KBM5, 48 h
Tubulin (Homo sapiens) = Tubulin (Homo sapiens) (UniProt P68371+Q9H4B7+P0DPH7+P68366+Q13509+Q71U36+P04350+Q3ZCM7+P07437+P68363+Q9BQE3+Q6PEY2+Q13885+Q9BVA1+Q9BUF5); assay: Inhibition of [3H]colchicine binding to tubulin (unknown origin) at 5 uM incubated for 10 mins by DEAE-cellulose filter method relative to control; type: protein-complex assay
HCT-116 = assay: Cytotoxicity against human HCT116 cells assessed as reduction in cell viability incubated for 48 hrs by MTT assay; type: functional, cell-based
KBM5 [26] = assay: Induction of apoptotic cell death in human KBM5 cells expressing IM-resistant Bcr/Abl T315I mutant at 10 nM incubated for 48 hrs by Annexin V-staining based flow cytometry; type: functional
Outline: (§5)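 KBM5-WT and KBM5-T315I cells exposed 48 h to 10 nM test compound alone or combined with 10 nM nilotinib (nilotinib alone as comparator). Apoptotic cells quantified by annexin V staining and flow cytometry; triplicate.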

KBM5 [27] = assay: Induction of apoptotic cell death in human KBM5 cells expressing IM-sensitive wild type Bcr/Abl at 10 nM incubated for 48 hrs by Annexin V-staining based flow cytometry; type: functional; outline: as §5

In the case of COc1cc(C(=O)c2cn(-c3cccc(N)c3)cc2-c2ccc(N)cc2)cc(OC)c1OC, the IC50 [1] is reported as 12 nM, the inhibition (SW480) is reported as “Dose-dependent effect” and the IC50 (SW480; SW480, 48 h) is reported as 48 nM. For the same molecule, the inhibition (Homo sapiens [2]) was “Active”, the Activity (T-24 [3]) was “Active” and the inhibition (T-24 [4]) was “Active”. For the same molecule, the inhibition (Homo sapiens [5]) was “Active”, the inhibition (T-24 [6]) was “Active” and the IC50 (KBM5 [7]) was 16 nM. For the same molecule, the Activity (Homo sapiens [8]) was “Active”, the IC50 (MCF7) was 14 nM and the Emax (U-87 MG) was 32%. The IC50 (U-87 MG) was 30.9 to 31 nM, the inhibition (U-87 MG; U-87MG ATCC) was “Dose-dependent effect” and the inhibition (Homo sapiens [9]) was “Active”. The IC50 (KU812 cell line) was 8 nM, the Activity (PBMC) was “Non-Toxic” and the inhibition (Homo sapiens [10]) was “Active”. For the same molecule, the Activity (T-24 [11]) was “Active”, the IC50 [12] was 221 nM and the Emax [13] was 36.3%. The IC50 [13] was 11.9 to 12 nM, the inhibition (Homo sapiens [14]) was “Dose-dependent effect” and the inhibition (SW-620) was “Dose-dependent effect”. The IC50 (SW-620; SW-620, 48 h) was 28 nM, the inhibition (T-24 [15]) was “Active” and the inhibition (T-24 [16]) was “Active”. For the same molecule, the Activity (Homo sapiens [17]) was “Active”, the inhibition (Homo sapiens [18]) was “Active” and the inhibition (HT-29) was “Dose-dependent effect”. The IC50 (HT-29; HT-29, 48 h) was 51 nM, the Activity (T-24 [19]) was “Active” and the inhibition (T-24 [20]) was “Active”. For the same molecule, the IC50 [21] was 56 nM, the IC50 (Tubulin) was 470 nM and the Emax (T98G) was 41.3%. For the same molecule, the IC50 (T98G) was 36.6 to 37 nM, the inhibition (T98G) was “Dose-dependent effect” and the Activity (Homo sapiens [22]) was “Active”. For the same molecule, the IC50 [23] was 10 nM, the IC50 (T-24 [24]) was 12 nM and the IC50 (KBM5 [25]) was 14 nM. For the same molecule, the inhibition (Tubulin (Homo sapiens)) was 92%, the inhibition (HCT-116) was “Dose-dependent effect” and the IC50 (HCT-116; HCT-116, 48 h) was 27 nM.

In the case of Cc1cn(-c2cc(NC(=O)c3ccc(C)c(Nc4nccc(-c5cccnc5)n4)c3)cc(C(F)(F)F)c2)cn1 [NILOTINIB], the IC50 [1] is reported as 126 nM, the IC50 (KBM5 [7]) is reported as 2420 nM and the IC50 (KU812 cell line) is reported as 10 nM. For the same molecule, the Activity (KBM5 [26]) was “Active”, the Activity (KBM5 [27]) was “Active” and the IC50 [23] was 11 nM. It also gave an IC50 (KBM5 [25]) of 12 nM.

— ChEMBL document CHEMBL4312029, “Structure-activity relationship studies and in vitro and in vivo anticancer activity of novel 3-aroyl-1,4-diarylpyrroles against solid tumors and hematological malignancies” (Eur J Med Chem, 2020)
